Columns and labels:
[1] = molecular target: T1, Nuclear receptor subfamily 1 group D member 1 (Homo sapiens) (UniProt P20393); assay: Agonist activity at Rev-erbalpha assessed as repression of transcription at 10 uM by luciferase-reporter gene assay relative to control; assay type: functional
T1 sequence (whole entry): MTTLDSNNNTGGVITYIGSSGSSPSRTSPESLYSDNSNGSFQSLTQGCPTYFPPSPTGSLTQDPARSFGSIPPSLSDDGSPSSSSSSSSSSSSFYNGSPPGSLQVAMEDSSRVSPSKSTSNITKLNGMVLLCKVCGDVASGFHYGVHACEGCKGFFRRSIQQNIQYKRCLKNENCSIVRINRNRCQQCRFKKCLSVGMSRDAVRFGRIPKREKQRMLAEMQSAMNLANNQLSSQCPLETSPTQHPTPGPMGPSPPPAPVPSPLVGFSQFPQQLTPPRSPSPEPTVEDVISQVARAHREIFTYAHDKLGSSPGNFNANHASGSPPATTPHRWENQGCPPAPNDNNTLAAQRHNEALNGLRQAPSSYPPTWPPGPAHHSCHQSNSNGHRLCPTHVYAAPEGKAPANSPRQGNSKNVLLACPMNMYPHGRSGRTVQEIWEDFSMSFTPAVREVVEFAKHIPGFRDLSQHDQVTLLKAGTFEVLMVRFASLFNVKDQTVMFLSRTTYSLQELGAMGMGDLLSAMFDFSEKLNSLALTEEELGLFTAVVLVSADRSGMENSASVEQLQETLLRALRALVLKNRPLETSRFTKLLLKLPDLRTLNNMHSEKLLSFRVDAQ
In short: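 Cells co-transfected with a full-length Rev-erbα expression plasmid and a luciferase reporter driven by the Bmal1 promoter. Compounds were screened at 1 μM and 10 μM for repression of Bmal1-driven transcription. The value is the fold change in luciferase signal relative to the DMSO control at 10 μM compound, where 1.0 means no repression.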

[2] = molecular target: T2, Nuclear receptor subfamily 1 group D member 1 (Homo sapiens, UniProt P20393); assay: Agonist activity at Rev-erbalpha assessed as repression of transcription by luciferase-reporter gene assay; assay type: functional
T2 sequence (P20393 whole entry): T1 sequence (whole entry)
In short: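 Cells co-transfected with a full-length Rev-erbα expression plasmid and a luciferase reporter driven by the Bmal1 promoter; repression of Bmal1 transcription read by luciferase. Compounds first tested at 1 μM and 10 μM, value given as fold change versus DMSO control at 10 μM (1.0 = no repression). Active compounds then titrated in an eleven-point dose response to give EC50.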

[3] = molecular target: T2, Nuclear receptor subfamily 1 group D member 1; assay: Agonist activity at Rev-erbalpha assessed as NCoR recruitment by FRET assay; assay type: functional
[4] = Half life in Sprague-Dawley rat at 1 mg/kg, iv and 2 mg/kg, po by LC-MS/MS analysis; assay type: ADME, organism-based; details: in vivo
In short: (§1)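 Male/female unspecified Sprague-Dawley rats, n = 3; single 1 mg/kg i.v. dose and 2 mg/kg oral gavage dose. Blood sampled at 5, 15, 30 min, 1, 2, 4, 6, 8 h into EDTA tubes, plasma by centrifugation, proteins precipitated with acetonitrile, drug measured by LC-MS/MS. Noncompartmental analysis gave t1/2, clearance, Vd, AUC, Cmax and oral bioavailability.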

Rattus norvegicus [5] = assay: Volume of distribution in Sprague-Dawley rat at 1 mg/kg, iv and 2 mg/kg, po by LC-MS/MS analysis; assay type: ADME, organism-based; details: in vivo; in short: as §1
Brain = assay: Brain penetration in C57Bl6 mouse at 10 mg/kg, ip after 2 hrs by LC-MS/MS analysis; assay type: ADME, organism-based; parameters: dose 10 mg/kg, route intraperitoneal; details: in vivo
In short: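 C57Bl6 mice (n = 3), single 10 mg/kg intraperitoneal dose; blood and brain collected at 2 h, plasma frozen at −80°C. Plasma and brain mixed with acetonitrile (1:5 v:v or w:v), brain probe-sonicated, drug measured by LC-MS/MS against plasma or blank-brain-matrix standards; brain penetration as brain/plasma level percentage.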

Rattus norvegicus [6] = assay: Oral bioavailability in Sprague-Dawley rat at 2 mg/kg by LC-MS/MS analysis; assay type: ADME, organism-based; details: in vivo; in short: as §1

| SMILES | fold change (FC) [1] | EC50 [2] [µM] | also measured |
| --- | --- | --- | --- |
| CCOC(=O)C1Cc2ccccc2CN1Cc1ccc([N+](=O)[O-])o1 (stereo unspecified) | 0.9 | – | – |
| CCCOc1ccc(OCC2Cc3ccccc3CN2C(=O)c2cccc3ccccc23)cc1 (stereo unspecified) | 0.45 | 0.077 | – |
| O=C(Nc1ccccc1)C1Cc2ccccc2CN1C(=O)c1cccc2ccccc12 (stereo unspecified) | 0.59 | – | – |
| CCOC(=O)C1Cc2ccccc2CN1Cc1nc2ccccc2s1 (stereo unspecified) | 0.95 | – | – |
| O=C(c1cccc2ccccc12)N1Cc2ccccc2CC1COc1ccccc1 (stereo unspecified) | 0.37 | 0.84 | – |
| CCOC(=O)C1Cc2ccccc2CN1C(=O)c1ccno1 (stereo unspecified) | 1 | – | – |
| CN(C)c1cccc(OCC2Cc3ccccc3CN2C(=O)c2cccc3ccccc23)c1 (stereo unspecified) | 0.3 | 0.78 | – |
| NC(=O)C1Cc2ccccc2CN1C(=O)c1cccc2ccccc12 (stereo unspecified) | 0.61 | – | – |
| CCOC(=O)C1Cc2ccccc2CN1Cc1ccc([N+](=O)[O-])s1 (stereo unspecified) | 0.78 | – | – |
| CC(C)(C)OC(=O)CN(Cc1ccc(Cl)cc1)Cc1ccc([N+](=O)[O-])s1 [GSK-4112] | 0.82 | 2.3 | EC50 [3]: 0.4 µM; half-life [4]: 0.4 h; Vd (Rattus norvegicus [5]): 9.9 L/kg; Drug uptake (Brain): 140%; F (Rattus norvegicus [6]): 0% |
| CCOC(=O)C1Cc2ccccc2CN1Cc1ccc(C(=O)O)s1 (stereo unspecified) | 1 | – | – |
| CCOC(=O)C1Cc2ccccc2CN1C(=O)Oc1ccccc1 (stereo unspecified) | 1 | – | – |
| CCOC(=O)C1Cc2ccccc2CN1Cc1cccc2ccccc12 (stereo unspecified) | 1 | – | – |
| CCOC(=O)C1Cc2ccccc2CN1C(=O)Oc1ccc(Cl)cc1 (stereo unspecified) | 1.3 | – | – |
| O=C(c1cccc2ccccc12)N1Cc2ccccc2CC1CNS(=O)(=O)c1ccccc1 (stereo unspecified) | 0.4 | – | – |
| O=C(c1cccc2ccccc12)N1Cc2ccccc2CC1COc1ccc(-c2ccccc2)cc1 (stereo unspecified) | 0.4 | 0.65 | – |
| O=C(O)C1Cc2ccccc2CN1C(=O)c1cccc2ccccc12 (stereo unspecified) | 0.67 | – | – |
| O=C(c1cccc2ccccc12)N1Cc2ccccc2CC1CNCc1ccccc1 (stereo unspecified) | 0.43 | > 3 | half-life [4]: 1.7 h; Vd (Rattus norvegicus [5]): 3.8 L/kg; F (Rattus norvegicus [6]): 0% |
| CCOC(=O)C1Cc2ccccc2CN1C(=O)c1cccc2c1CCCC2 (stereo unspecified) | 0.53 | 2.1 | – |
| O=C(c1cccc2ccccc12)N1Cc2ccccc2CC1COc1ccc(OC(F)(F)F)cc1 (stereo unspecified) | 0.4 | 0.6 | – |
| CCOC(=O)C1Cc2ccccc2CN1S(=O)(=O)c1ccc(C)cc1 (stereo unspecified) | 0.51 | 1.1 | – |
| COc1cccc(OCC2Cc3ccccc3CN2C(=O)c2cccc3ccccc23)c1 (stereo unspecified) | 0.45 | 0.62 | – |
| COc1ccc(OCC2Cc3ccccc3CN2C(=O)c2cccc3ccccc23)cc1OC (stereo unspecified) | 0.55 | 0.33 | – |
| O=C(c1cccc2ccccc12)N1Cc2ccccc2CC1COc1ccc(-n2cncn2)cc1 (stereo unspecified) | 0.35 | 0.12 | – |
| O=C(c1cccc2ccccc12)N1Cc2ccccc2CC1CO (stereo unspecified) | 0.71 | – | – |
| O=C(c1cccc2ccccc12)N1Cc2ccccc2CC1COc1cccc2ccccc12 (stereo unspecified) | 0.41 | 1.2 | – |

| SMILES | fold change (FC) [1] | EC50 [2] [µM] | also measured |
| --- | --- | --- | --- |
| CCOC(=O)C1Cc2ccccc2CN1C(=O)Nc1ccccc1 (stereo unspecified) | 1.5 | – | – |
| CCOC(=O)C1Cc2ccccc2CN1C(=O)c1ccccc1 (stereo unspecified) | 0.97 | – | – |
| CCOC(=O)C1Cc2ccccc2CN1C(=O)Nc1cccc2ccccc12 (stereo unspecified) | 1 | – | – |
| COc1ccccc1OCC1Cc2ccccc2CN1C(=O)c1cccc2ccccc12 (stereo unspecified) | 0.4 | 2 | – |
| COc1ccc(OCC2Cc3ccccc3CN2C(=O)c2cccc3ccccc23)cc1 (stereo unspecified) | 0.38 | 0.12 | – |
| CC(C)(C)Oc1ccc(OCC2Cc3ccccc3CN2C(=O)c2cccc3ccccc23)cc1 (stereo unspecified) | 0.5 | 0.14 | – |
| CCOC(=O)C1Cc2ccccc2CN1C(=O)C1COc2ccccc2O1 (stereo unspecified) | 0.81 | – | – |
| O=C(c1cccc2ccccc12)N1Cc2ccccc2CC1COCc1ccccc1 (stereo unspecified) | 0.41 | 0.65 | half-life [4]: 1.9 h; Vd (Rattus norvegicus [5]): 3.8 L/kg; F (Rattus norvegicus [6]): 0% |
| CCOC(=O)C1Cc2ccccc2CN1C(=O)c1ccccc1Cl (stereo unspecified) | 0.78 | – | – |
| CCOC(=O)C1Cc2ccccc2CN1S(=O)(=O)c1cccc2ccccc12 (stereo unspecified) | 0.5 | 1.7 | – |
| CCOC(=O)C1Cc2ccccc2CN1C(=O)c1cccc2cccnc12 (stereo unspecified) | 0.64 | – | – |
| CCOC(=O)C1Cc2ccccc2CN1C(=O)c1cccc2ccccc12 (stereo unspecified) | 0.41 | 2.5 | – |
| CCOC(=O)C1Cc2ccccc2CN1C(=O)c1cccc2oc(C)cc12 (stereo unspecified) | 0.51 | > 3 | – |
| CCOC(=O)C1Cc2ccccc2CN1C(=O)C1CCCc2ccccc21 (stereo unspecified) | 0.73 | – | – |
| CCOC(=O)C1Cc2ccccc2CN1C(=O)c1cccc(Br)c1 (stereo unspecified) | 0.97 | – | – |
| CCOc1ccc(OCC2Cc3ccccc3CN2C(=O)c2cccc3ccccc23)cc1 (stereo unspecified) | 0.35 | 0.097 | – |
| NCC1Cc2ccccc2CN1C(=O)c1cccc2ccccc12 (stereo unspecified) | 0.74 | – | – |
| CCOC(=O)C1Cc2ccccc2CN1Cc1ccc(C(F)(F)F)nc1 (stereo unspecified) | 1 | – | – |
| CC(=O)OCC1Cc2ccccc2CN1C(=O)c1cccc2ccccc12 (stereo unspecified) | 0.65 | – | – |
| CCOC(=O)C1Cc2ccccc2CN1C(=O)Oc1cccc(C(F)(F)F)c1 (stereo unspecified) | 1 | – | – |
| O=C(c1cccc2ccccc12)N1Cc2ccccc2CC1COc1ccc(F)cc1 (stereo unspecified) | 0.43 | 0.8 | – |
| O=C(NCc1ccccc1)C1Cc2ccccc2CN1C(=O)c1cccc2ccccc12 (stereo unspecified) | 0.55 | > 3 | – |
| O=C(NCC1Cc2ccccc2CN1C(=O)c1cccc2ccccc12)OCc1ccccc1 (stereo unspecified) | 0.53 | – | – |
| O=C(c1cccc2ccccc12)N1Cc2ccccc2CC1COc1ccc(F)cc1F (stereo unspecified) | 0.45 | 0.71 | – |
| CCOC(=O)C1Cc2ccccc2CN1S(=O)(=O)c1cccc(Br)c1 (stereo unspecified) | 0.75 | – | – |

— ChEMBL document CHEMBL2029304, “Synthesis and SAR of tetrahydroisoquinolines as Rev-erbα agonists” (Bioorg Med Chem Lett, 2012)
